# S1P4 antagonist: blocks the human S1P4 receptor; O95977; S1P4-expressing cells, antagonist mode, reporter read-out; inhibition, % at 4.98 µM; 0.26% of 220,000 active; AID 1510; in the data active = inhibition above about 29%
# Mdm2 ligase inh: inhibitors of human Mdm2 E3 ubiquitin ligase. AID 1230. 0.11% of 210,000 active. signal enhancement, % at 5 µM. cell-based MDM2 ubiquitination luciferase reporter, 2 h; 0 = plate control, 100 = twice control, blank-subtracted. Q00987;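 active = signal enhancement of 30% or more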;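 note: luminescence tracks abundance of the self-degrading MDM2-luciferase fusion protein; higher signal means inhibition of MDM2 E3 ligase activity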
# Target sequence (Q00987 whole entry, looked up, the tested form may be a part): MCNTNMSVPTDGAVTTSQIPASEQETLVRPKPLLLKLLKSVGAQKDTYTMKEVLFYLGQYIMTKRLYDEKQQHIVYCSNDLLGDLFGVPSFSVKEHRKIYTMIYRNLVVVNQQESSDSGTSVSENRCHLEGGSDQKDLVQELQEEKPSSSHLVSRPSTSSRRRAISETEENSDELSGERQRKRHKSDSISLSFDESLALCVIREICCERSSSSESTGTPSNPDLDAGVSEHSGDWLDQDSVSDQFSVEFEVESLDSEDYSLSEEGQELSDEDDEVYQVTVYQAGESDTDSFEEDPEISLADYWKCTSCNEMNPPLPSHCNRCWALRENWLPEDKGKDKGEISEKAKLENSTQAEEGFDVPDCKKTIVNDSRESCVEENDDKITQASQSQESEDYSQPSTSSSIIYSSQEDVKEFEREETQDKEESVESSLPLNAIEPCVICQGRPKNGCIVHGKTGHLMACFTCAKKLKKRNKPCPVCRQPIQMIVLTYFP
#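 System: stable MDM2–luciferase fusion reporter cells / Input: 2000 cells seeded into each well / Schedule: 4 h settle plus 2 h compound, 37 °C / Compound: single-point 5 µM / Buffer or medium: cells held in DMEM / Benchmarks: control and blank well means / Evaluation: percent signal gain over controls, blank-subtracted / Measured by: luciferase luminescence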
# S1P3 antag: blocks the human S1P3 receptor | Q99500 | CHO S1P3 NFAT-BLA reporter, FRET fluorescence, antagonist mode | inhibition, % at 4.98 µM | 0.27% of 170,000 active;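 active = inhibition above the plate cutoff, the mean inhibition of test wells on that plate plus 3 SD, cut at about 28% in these data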;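 note: cells challenged with S1P at its EC80 of 0.8 µM; blue over green emission ratio from cleaved BLA substrate after 4 h stimulation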
# S1P4 ag: activates the human S1P4 receptor. O95977. S1P4-expressing cell line, agonist reporter assay. activation, % at 4.98 µM. 0.35% of 220,000 active; in the data active = activation above about 11%
# Biofilm kill mix: mixture kills Candida albicans biofilm cells; C. albicans biofilm persisters + clotrimazole, fluorescence viability; primary screen in compound mixtures of four per well; inhibition, % at 7.6 µM; 0.02% of 120,000 active; AID 1242;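 active = inhibition above 30.3% in the primary screen of four-compound pools, then above 30% when the compound was retested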;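 note: compounds exposed to preformed 24 h biofilms for 48 h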
#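 Assay system: C. albicans biofilms / Medium: RPMI/MOPS medium, pH 7.0 / Schedule: biofilm formation 24 h, compound exposure 48 h, 37 °C / Measured by: Alamar Blue fluorescence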
# S1P4 ag conf: human S1P4 agonism, confirmation; shares compounds with S1P4 ag; S1P4 agonist cell-based reporter assay; activation, % at 4.98 µM; 7% of 740 active; in the data active = activation above about 12%
# S1P1 agonist: activates human S1P1, counter-screen for S1P4 agonists; AID 1563; 4% of 740 active; activation, % at 4.98 µM; shares compounds with S1P4 ag; S1P1 agonist cell-based assay, activation; in the data active = activation above about 21%
# Numbers stand for hits; 0 = inactive; - = no result shown. An excerpt weighted towards active compounds, which were near 0.9% of everything screened.
SMILES,S1P4 antagonist,Mdm2 ligase inh,S1P3 antag,S1P4 ag,Biofilm kill mix,S1P4 ag conf,S1P1 agonist
COc1ccccc1-c1nc(SCC(=O)NCC2CCCO2)c2c(=O)n(C)c(=O)n(C)c2n1 (centres undefined),0,0,0,0,0,-,-
Cc1ccc(CN(c2ccc(C(=O)NCC3CCCO3)cc2)S(C)(=O)=O)cc1 (centres undefined),0,0,0,30,0,0,0
CNC(=O)c1cccnc1Nc1cccc(C(F)(F)F)c1,0,0,0,33.4,0,0,0
Cc1n[nH]c(C)c1N1C(=O)c2cccc3cc(Br)cc(c23)C1=O,0,0,-,0,-,-,-
Cc1ccc(CNC(=O)C2CC(c3ccc([N+](=O)[O-])cc3)=NO2)cc1 (centres undefined),0,0,-,25,-,0,0
O=C(NC1CCN(Cc2ccccc2)CC1)c1cccc(S(=O)(=O)Nc2cc(C(F)(F)F)ccc2Cl)c1,0,0,0,25,0,0,0
O=C(CN1CCC(Cc2ccccc2)CC1)Nc1ccc2c(c1)OCCO2,0,-,-,412.6,-,0,0
O=C(Cn1cnc2cc([N+](=O)[O-])ccc2c1=O)Nc1ccc2c(c1)OCO2,0,0,0,24,0,0,0
O=C(OCn1ncc(Cl)c(Cl)c1=O)c1ccc(F)cc1,0,0,-,0,-,-,-
CCN1CCN(c2cc(C)c3cc(NC(=O)c4cccs4)ccc3n2)CC1,0,0,0,56,0,0,0
N#Cc1c(-n2cccc2C=O)sc2c1CCCC2,0,0,0,18.6,0,14.4,0
Cc1cc(OCCN2CCCCCC2)ccc1[N+](=O)[O-],0,0,0,24.4,0,0,0
O=C(COC(=O)c1cccc(C(F)(F)F)c1)NCc1ccccc1,0,0,0,23,0,0,0
CCOc1ccc(NC(=O)Nc2cccc(C(=O)O)c2)cc1,0,0,0,0,0,-,-
CCc1cc(=O)oc2c(CN3CCN(C)CC3)c(O)c(Cl)cc12,0,0,-,11,-,0,0
COc1ccc(NC(=O)Cn2cccc2)c(OC)c1,0,0,0,35,-,0,0
O=[N+]([O-])c1cc(Cl)c2cccnc2c1O,0,0,0,0,0,-,-
CSc1cccc(CN2CCC(CO)(Cc3ccccc3)CC2)c1,0,0,0,16,0,0,0
COc1ccc(CC(=O)NNS(=O)(=O)c2ccccc2)cc1OC,0,0,0,12,0,0,0
COCCNC(=S)Nc1ccc(Cl)c(Cl)c1,0,0,0,0,0,-,-
CNC(=O)CSCc1c(F)cccc1Cl,0,0,-,0,0,-,-
Cc1cccnc1NC(=O)Nc1cccc(C(F)(F)F)c1,0,0,0,0,-,-,-
CC1(c2nnc(-c3ccc(F)cc3)o2)CC(c2cccc(Cl)c2)=NO1 (centres undefined),-,0,-,-,0,-,-
O=C(COC(=O)c1ccc(Br)cc1)NCc1ccccc1,0,0,0,15,0,0,0
NC(=O)CS(=O)(=O)c1ccc(Cl)cc1,0,0,0,25,0,0,0
SMILES,S1P4 antagonist,Mdm2 ligase inh,S1P3 antag,S1P4 ag,Biofilm kill mix,S1P4 ag conf,S1P1 agonist
CCn1cc(CNC(=O)/C=C/c2cnn(C)c2)c(C)n1,0,0,0,36,0,0,0
COc1ccc(C2=C(C=Nc3c(C)n(C)n(-c4ccccc4)c3=O)C(c3ccccc3C)c3ccccc3O2)cc1OC (centres undefined),0,0,-,0,-,-,-
O=C(NCc1ccccc1)C(c1ccc(F)cc1)N(Cc1ccco1)C(=O)c1ccccn1 (centres undefined),0,0,-,40.2,-,0,0
CNS(=O)(=O)c1ccc(NC(=O)c2ccccn2)cc1,0,0,0,70,0,0,0
COc1ccc(-c2cnnn2-c2ccc(N)cc2)cc1OC,0,0,0,0,-,-,-
COc1ccc(C(=O)Nc2cccc(C(C)=O)c2)cc1S(=O)(=O)N1CCOCC1,0,0,0,24.3,-,0,0
CCOC(=O)c1ccc(NC(=O)N2CCN(Cc3cccc(F)c3)CC2)cc1,0,0,0,17,-,0,0
O=c1cc(N2CCCCC2)nc2n1CCCS2,0,0,-,25,-,0,0
O=C(COC(=O)c1cn(-c2ccccc2)nc1-c1cccs1)NC1CC1,0,0,0,34,-,0,0
Cc1ccc(CCNC(=O)c2nnn(-c3cc(C)cc(C)c3)c2N)cc1,0,0,0,11,-,0,0
CCC1CCCCN1C(=O)c1cccc(S(=O)(=O)Nc2cc(C(F)(F)F)ccc2Cl)c1 (centres undefined),0,0,0,0,0,-,-
O=c1[nH]c2ccccc2nc1C(Nc1ccccc1)c1ccccc1 (centres undefined),0,0,0,0,0,-,-
CCN1CCN(c2cc(C)c3cc(NC(=O)c4cccc(OC)c4)ccc3n2)CC1,0,-,0,0,0,-,-
CCc1ccc(NC(=O)Cn2cccc2)cc1,0,0,0,0,0,-,-
CC(=O)c1ccc(Oc2ccc(C(=O)c3ccc(C)c(C)c3)cc2[N+](=O)[O-])cc1,0,0,0,14,0,0,0
CCC(C)NC(=O)c1cnc2n(c1=O)CCS2 (centres undefined),0,0,0,25.0,-,0,0
COc1ccc(OC)c(NC(=O)CN(Cc2ccccc2)S(C)(=O)=O)c1,0,0,0,0,0,-,-
Cc1cc(NC(=O)C2C3C(=O)N(Cc4ccc(Cl)cc4)C(C(=O)NC4CCCCC4)C34C=CC2(C)O4)no1 (centres undefined),0,0,-,0,-,-,-
Cc1ccc(N2C(=O)N(CC(=O)c3cc(C)ccc3C)C(=O)C2C)cc1 (centres undefined),0,0,0,0,0,-,-
O=C(COC(=O)/C=C/c1ccccc1)NCc1ccccc1Cl,0,0,0,0,0,-,-
Cc1cc(OCC(=O)N2CCCCCC2)ccc1[N+](=O)[O-],0,0,0,0,0,-,-
Cc1ccc(NC(=O)COC(=O)[C@H](C)N2C(=O)C3CC=CCC3C2=O)cc1S(=O)(=O)N(C)C (some centres undefined),0,0,0,16,0,0,0
COc1cc(C2=NOC(C(=O)Nc3ccc(C)cc3)C2)cc(OC)c1OC (centres undefined),0,0,0,0,-,-,-
Cc1cc(C)n(-c2nnc(NCc3ccc(Cl)cc3)nn2)n1,0,0,0,0,0,-,-
O=C(COC(=O)c1cccc(C(F)(F)F)c1)NCc1ccc(Cl)cc1,0,0,0,0,0,-,-
COC(=O)N/N=C(\CCC(=O)O)c1cccs1,0,0,0,27.2,0,0,0
O=C(O)c1ccccc1C(=O)NCCc1c(C(=O)O)[nH]c2ccc(Cl)cc12,0,0,0,0,0,-,-
CCN(CC)C(=O)C1CCCN(Cc2ccccc2)C1 (centres undefined),0,-,-,22,-,0,0
O=C(COC(=O)c1ccccn1)NCc1ccccc1Cl,0,0,0,27,0,0,0

# Screens: PubChem, several laboratories
